Compound activity as filed in PubChem BioAssay.
Xi reactivation: X-chromosome reactivation activator. actives 0.055% (n = 360,000). XiGFP mouse fibroblasts, % GFP-positive cells imaging, 3 d; cells co-treated with 5-aza-dC sensitizer; scaled so ellipticine positive control = 100%. AID 743238. activation, % at 7.58 µM;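 active = mean normalized replicate activation at least 10% and every replicate at or above 10%; inconclusive = only one of the two criteria met; inactive = mean below 10% and not all replicates reach 10%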;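 note: 0% = median of on-plate neutral control wells and 100% = ellipticine 6 µM median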
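assay system = SV40-immortalized XiGFP fibroblast cells, line 68-5-11 | buffer or medium = DMEM plus 5-aza-dC sensitizer | doses = single-point pinned compound dosing | times = 3-day compound exposure, then 15 min fixation at room temperature | benchmarks = positive control ellipticine, 6 µM final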
FGF22 binding: FGF22 (human) thermal shift binding. actives 1.5% (n = 340,000). Q9HCT0. recombinant FGF22 thermal shift, SYPRO orange fluorescence; percent of sucrose octasulfate shift, DMSO zero. activity (Tm shift, normalised), % at 9.99 µM;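 active = mean Tm shift, scaled 0 neutral to 100 positive control, at about 1.3% or above, every replicate too, limit read from the data; inconclusive = no clear call, values can overlap the other calls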
Target sequence (Q9HCT0 whole entry, looked up): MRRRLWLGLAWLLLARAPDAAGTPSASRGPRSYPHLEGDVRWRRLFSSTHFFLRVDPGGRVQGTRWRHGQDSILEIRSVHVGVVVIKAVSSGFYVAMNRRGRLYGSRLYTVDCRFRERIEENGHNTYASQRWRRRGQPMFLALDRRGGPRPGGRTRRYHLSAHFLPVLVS
C2C12 statin: suppressors of simvastatin-induced myotoxicity in C2C12 myotubes; ATP luminescence, 48 h; scaled: DMSO 0, geranylgeraniol control 100; rescue of ATP level, % at 7.49 µM; actives 0.78% (n = 330,000); AID 602340;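 active = mean ATP rescue above about 67%, or every replicate alone reaching that limit, limit read from the data, passing the limit was not always enough; inconclusive = no clear call, values can overlap the other calls; inactive = mean under the limit and some replicate under it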;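 note: myotubes were challenged with 10 µM simvastatin during compound exposure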
PglD DTNB: PglD (C. jejuni) enzyme inhibition; purified PglD enzyme, DTNB colorimetric CoA detection; inhibition, % at 12.5 µM; actives 0.098% (n = 360,000); AID 602405; in the data active = inhibition above about 16%, passing the limit was not always enough; inconclusive = no clear call, values can overlap the other calls
E-sel inducer: E-selectin induction on HUVECs | actives 0.37% (n = 260,000) | activation, % at 7.58 µM | P16581 | AID 686992 | HUVEC E-selectin immunofluorescence imaging; normalized: neutral wells 0, TNF-alpha wells 100;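 active = mean E-selectin-positive cell signal at least 10% of the positive control, reached in at least 60% of replicates, without over 20% cell loss; inconclusive = no rule given, readout overlaps actives, possibly toxicity-flagged; inactive = the rest, including those meeting only one limit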
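Material: HUVEC primary endothelial cells; Amount: 3,000 cells per well; Dosing: single concentration; Medium: EGM-2 growth medium on 0.1% gelatin-coated wells; Read-out basis: percent E-selectin-positive cells; Signal: immunofluorescence imaging; Control set: TNF-alpha, DMSO.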
DENV2 CPE: inhibitors of DENV2 cytopathic effect | DENV2-infected cells, cytopathic effect rescue, plate reader | CPE inhibition, % at 9.99 µM | actives 1.7% (n = 350,000) | AID 651640; in the data active = CPE inhibition above about 20%, passing the limit was not always enough; inconclusive = no clear call, values can overlap the other calls; tested in BHK-21 cells;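 note: 0% = median of neutral control wells and 100% = median of positive control wells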
Numbers without * were called inactive; ! = repeats disagree. An excerpt weighted towards active compounds, which were near 3.3% of everything screened.

Results for COCC(=O)Nc1ccc2c(c1)C(=O)N(C)C[C@H](OC)[C@H](C)CN(C(=O)c1ccccn1)[C@H](C)CO2 ?
Xi reactivation: 0; FGF22 binding: 0; C2C12 statin: 3; PglD DTNB: 3; E-sel inducer: 0; DENV2 CPE: 31*

What do the screens show for `COCC(=O)N1CC(=O)N2[C@H](C1)[C@H](c1ccc(Br)cc1)[C@@H]2CO`?
Xi reactivation: 0; FGF22 binding: 1; E-sel inducer: 0; DENV2 CPE: -6

What do the screens show for `O=C(C[C@H]1CC[C@H]2[C@@H](COC[C@@H](O)CN2Cc2ccc(Oc3ccccc3)cc2)O1)N1CCCCC1`?
Xi reactivation: 0; FGF22 binding: 0; C2C12 statin: inconclusive; PglD DTNB: 0; E-sel inducer: 0; DENV2 CPE: 24*

Results for COc1ccccc1-c1cn(CC[C@H]2CC[C@@H](NC(=O)Cc3ccccn3)[C@H](CO)O2)nn1 ?
Xi reactivation: 0; FGF22 binding: 0; C2C12 statin: -1; PglD DTNB: -3; E-sel inducer: -1; DENV2 CPE: -1

Results for O=C(C[C@@H]1CC[C@@H](NC(=O)C2CC2)[C@H](CO)O1)Nc1nccs1 ?
Xi reactivation: 0; FGF22 binding: 1; C2C12 statin: -2; PglD DTNB: 6; E-sel inducer: 0; DENV2 CPE: 2

How did CCCSc1ccc([C@@H]2[C@H]3C(=O)N(CC)C(=O)[C@H]3[C@]3(C(=O)OC)CCCN23)cc1OC do in these assays?
Xi reactivation: 1; FGF22 binding: 0; C2C12 statin: 3; PglD DTNB: -1; E-sel inducer: 0; DENV2 CPE: 102*

Results for CN(c1ccc(Cl)cc1)c1cc(=O)n(C)c2ccccc12 ?
C2C12 statin: 129*

Results for C[C@@H]1CN([C@H](C)CO)C(=O)Cc2cc(NC(=O)Cn3cnnn3)ccc2O[C@H]1CN(C)C(=O)Nc1ccc(C(F)(F)F)cc1 ?
Xi reactivation: -1; FGF22 binding: 0; C2C12 statin: 15; PglD DTNB: 8; E-sel inducer: 32*; DENV2 CPE: 30*

Results for O=C(NCC1CCCCC1)c1cccnc1 ?
Xi reactivation: 0; FGF22 binding: 0; C2C12 statin: 6; PglD DTNB: 4; E-sel inducer: 0; DENV2 CPE: -4

Results for CCC(=O)OCC(=O)Nc1ncc(C(F)(F)F)cc1Cl ?
Xi reactivation: 0; FGF22 binding: 0; C2C12 statin: 2; PglD DTNB: -2; E-sel inducer: -1; DENV2 CPE: 2

Results for COCC(=O)N1CCC2(CC1)CN(C(=O)CN1CCOCC1)[C@H](CO)c1c2c2ccc(OC)cc2n1C ?
Xi reactivation: 0; FGF22 binding: 0; E-sel inducer: 1; DENV2 CPE: 11

What do the screens show for `COCC(=O)Nc1ccc2c(c1)OC[C@@H](C)N(C(=O)C1CCCC1)C[C@@H](C)[C@@H](OC)CN(C)C2=O`?
Xi reactivation: 0; C2C12 statin: -14; E-sel inducer: 0

How did O=C1NC(c2ccccc2)=CC(c2ccccc2O)N1 (stereo not given) do in these assays?
Xi reactivation: 1; FGF22 binding: 0; C2C12 statin: 2; PglD DTNB: -2; E-sel inducer: 0; DENV2 CPE: 145*

What do the screens show for `Cc1ccc(C(=O)Nc2c(C)cc(-c3ccccc3)oc2=O)cc1`?
Xi reactivation: 0; FGF22 binding: 43*; E-sel inducer: 4; DENV2 CPE: 4

How did CO[C@H](CN(C)Cc1cc(F)ccc1F)[C@H](C)CN([C@@H](C)CO)S(=O)(=O)c1ccc(F)cc1 do in these assays?
Xi reactivation: 0; FGF22 binding: 0; C2C12 statin: 0; PglD DTNB: 0; E-sel inducer: 0; DENV2 CPE: 1

Results for CCCCCCc1c(O)nc(SCCN2CCOCC2)[nH]c1=O ?
Xi reactivation: 0; FGF22 binding: 44*; C2C12 statin: -5; PglD DTNB: -4; DENV2 CPE: 1

How did COc1ccc(NC(=O)[C@@H](NC(N)=O)C(C)C)cc1Cl do in these assays?
Xi reactivation: 0; FGF22 binding: 44*; DENV2 CPE: 4

Results for CCCC[C@@H]1C=C(C(=O)O)[C@H](c2ccc(Cl)cc2)N1S(=O)(=O)c1ccc(C)cc1 ?
Xi reactivation: 0; FGF22 binding: 1; C2C12 statin: 8; PglD DTNB: 2; E-sel inducer: 1; DENV2 CPE: -12

Results for CN(C)S(=O)(=O)c1ccc(C(=O)OCC(=O)Nc2sc3c(c2C#N)CCCCC3)cc1 ?
Xi reactivation: 0; FGF22 binding: 0; DENV2 CPE: 13

How did CC1CN(C(=O)c2cc3cc([N+](=O)[O-])ccc3s2)CC(C)O1 (stereo not given) do in these assays?
Xi reactivation: 0; FGF22 binding: 44*; DENV2 CPE: 5

What do the screens show for `COC(=O)c1sccc1NC(=S)Nc1cccc(F)c1`?
Xi reactivation: 0; FGF22 binding: 0; DENV2 CPE: inconclusive

How did Cc1ccc(C(C(=O)NC2CCCC2)N(Cc2cccs2)C(=O)CNC(=O)c2cccs2)o1 (stereo not given) do in these assays?
C2C12 statin: 136*; PglD DTNB: 0

How did CC(=O)c1ccc(Nc2c(C)n(C)n(-c3ccccc3)c2=O)cc1 do in these assays?
Xi reactivation: 0; FGF22 binding: 0; DENV2 CPE: -7

What do the screens show for `CC(CN1CCCCC1)OC(=O)Cc1ccc(Cl)cc1` (stereo not given)?
C2C12 statin: -11; PglD DTNB: 1

What do the screens show for `O=C(C[C@@H]1C=C[C@H](NC(=O)C2CCC2)[C@H](CO)O1)NC1CCC1`?
Xi reactivation: 0; FGF22 binding: 0; C2C12 statin: 0; PglD DTNB: 0; E-sel inducer: 0; DENV2 CPE: -3
